# Screening data (PubChem)
# PLK1 inh = human PLK1 kinase inhibitors, primary screen, biochemical, TR-FRET | Serine/threonine-protein kinase PLK1 (Homo sapiens), P53350 | recombinant PLK1 kinase, TR-FRET peptide phosphorylation | inhibition, % at 10 µM | hit rate 0.53% among 97,000;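 active means inhibition of 50% or more in the single-concentration screen; inactive means inhibition below 50%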;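 further: 0% = DMSO max control and 100% = H-89 dihydrochloride min control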
# PLAP activator = PLAP enzyme activators, biochemical, luminescence, HTS; Alkaline phosphatase, placental type (Homo sapiens), P05187; AID 696, 2007; activation fold at 20 µM; hit rate 1.2% among 96,000; purified PLAP enzyme, luminescent substrate read-out; active compounds read high; in the data active means activation fold above about 2
# Target sequence (P05187 whole entry, looked up): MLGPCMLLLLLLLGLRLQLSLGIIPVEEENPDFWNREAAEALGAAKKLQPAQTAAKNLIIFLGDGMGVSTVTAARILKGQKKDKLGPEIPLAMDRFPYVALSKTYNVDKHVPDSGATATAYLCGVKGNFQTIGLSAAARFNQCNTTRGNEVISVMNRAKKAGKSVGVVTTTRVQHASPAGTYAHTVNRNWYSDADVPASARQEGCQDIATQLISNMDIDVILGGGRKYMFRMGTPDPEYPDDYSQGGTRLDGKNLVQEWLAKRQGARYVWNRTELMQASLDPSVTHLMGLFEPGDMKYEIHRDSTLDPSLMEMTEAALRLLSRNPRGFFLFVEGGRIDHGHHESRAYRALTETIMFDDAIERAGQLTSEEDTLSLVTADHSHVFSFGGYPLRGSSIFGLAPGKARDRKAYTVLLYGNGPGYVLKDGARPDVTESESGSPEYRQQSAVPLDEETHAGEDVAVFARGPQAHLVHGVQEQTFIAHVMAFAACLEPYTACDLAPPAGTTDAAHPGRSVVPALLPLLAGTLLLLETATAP
# LYP inh 2 = PTPN22 phosphatase inhibitors, primary screen, biochemical, DiFMUP fluorescence, 2 µM; hit rate 0.21% among 96,000; recombinant LYP catalytic domain; inhibition, % at 2 µM; Tyrosine-protein phosphatase non-receptor type 22 (Homo sapiens), Q9Y2R2; AID 640, 2007;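 active means inhibition at 2 µM at or above a set limit, the screen mean plus 3 SD, cut at about 24% in these data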;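 further: 0% = DMSO with enzyme and 100% = enzyme fully blocked by orthovanadate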
# PLK1 PBD inh = Plk1 polo box domain binding inhibitors, primary screen, biochemical, fluorescence polarization | Serine/threonine-protein kinase PLK1 (Homo sapiens), P53350 | Plk1 PBD phosphopeptide binding | hit rate 0.13% among 97,000 | inhibition, %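 (tested at about 20 µM)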; in the data active means inhibition above about 34%, passing the limit was not always enough
# LYP act = LYP phosphatase activators, primary screen, biochemical, DiFMUP fluorescence, 2 µM. hit rate 0.11% among 96,000. AID 697, 2007. recombinant LYP; 0 = plate median, 100 = signal doubled. Tyrosine-protein phosphatase non-receptor type 22 (Homo sapiens), Q9Y2R2. activation, % at 2 µM;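 active means activation at 2 µM above a set limit, the mean plus 5 SD, cut at about 37% in these data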
# Rev-RRE block = HIV-1 Rev-RRE binding inhibitors, primary screen, biochemical, FRET, protein-RNA interaction; P05866; Rev peptide-RRE RNA binding; inhibition, % at 8 µM; hit rate 0.79% among 97,000;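 active means inhibition above the screen-wide mean plus 3 SD, cut at about 35% in these data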;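 further: 0% = median DMSO wells and 100% = median Neomycin B control wells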
#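 System: Cy5-labelled duplex RRE RNA binding fluorescein-labelled HIV Rev peptide; Signal: fluorescein-to-Cy5 FRET, 480 nm excitation; Also added: labelled Rev peptide; Compound: one concentration, 8 µM nominal; Buffer or medium: HEPES pH 7.5 salt buffer with EDTA; Read-out: % inhibition of FRET ratio versus controls; Schedule: 5 min preincubation and 15 min binding, 25 °C.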
# Numbers without * were called inactive; . = no result shown; [ ] = another dose, or the depositor's remark. Compounds with a hit are over-represented: about 2.7% of the library has one in this group of screens.
SMILES,PLK1 inh,PLAP activator,LYP inh 2,PLK1 PBD inh,LYP act,Rev-RRE block
COc1cccc2cc(-c3nc(-c4cccs4)cs3)c(=O)oc12,-4.3,0.9,1.5,-2.1,-3.2,14.6
O=c1cc(O)c2c(=O)n(-c3ccccc3)c3ccccc3c2o1,-15.4,1,7.7,-1.5,-8.3,45.1*
NNc1nc(Nc2ccccc2)nc(N2CCCCC2)n1,-3.8,1.6,1.6,13.9,1.3,-1.8
Nc1ncnc2nc(SCc3ccccc3)[nH]c12,18.4,2*,10.6,9.7,-7.6,8.1
CCNC(=S)NNC(=O)c1cc(-c2ccccc2C)nc2ccccc12,-0.4,1.2,6.6,-7.0,-4.2,-0.1
O=C(O)CCCCCNc1nc(=S)[nH]c2ccccc12,-6.1,1.1,26.7*,39.0,-23.8,7.7
Cc1nnc(SCC(=O)N/N=C/c2cn(-c3ccccc3)nc2-c2ccccc2)n1-c1ccccc1,-10.7,1.4,24.9*,-27.9,-22.1,-4.2
Cc1ccc(NC(=O)N2CCN(Cc3ccc4c(c3)OCO4)CC2)cc1,1.2,2*,2.6,-7.7,0.7,2.1
COc1ccc(-c2nnc(SC(C)C(=O)Nc3ccc4c(c3)OCCO4)o2)cc1 (stereo not given),-10.1,2.1*,-9.9,-1.8,7.7,-1.2
Cc1ccc(SCc2[nH]nc3c2C2(C(=O)N(C)c4ccccc42)C(C#N)=C(N)O3)cc1 (stereo not given),1.3,2*,4.5,-1.4,-4.7,8.4
CCOC(=O)CSC(C)C(=O)Nc1nnc(C(C)C)s1 (stereo not given),64.1*,.,.,-5.7,.,5.6
CCCc1cc(-c2[nH]ncc2-c2ccc(C(=O)OCC)o2)c(O)cc1O,-7.3,2.1*,-3.1,17.9,0.0,8.6
CCCS(=O)(=O)N1CCN(S(=O)(=O)c2ccccc2)CC1,-9.7,0.8,10.9,-8.2,-8.5,7.2
CCc1ccccc1NC(=O)CSc1nnc([C@@H]2CCCN2C(=O)OC(C)(C)C)o1,-4.5,2.1*,-0.1,-3.7,-2.7,-5.9
CCOC(=O)C1=C(N)OC2=C(C(=O)CCC2)C1c1ccccc1OCC (stereo not given),49.2,1.2,-3.5,25.0,1.3,7.8
CCOC(=O)c1c(CN2CCOCC2)n(-c2ccccc2)c2cc(Br)c(O)cc12,-9.9,1.4,13.5,-7.8,-13.6,3.6
Cc1ccccc1CN(c1ccc(C(=O)Nc2ccccc2C(=O)N2CCCC2)cc1)S(C)(=O)=O,-0.4,2*,-9.5,16.5,12.4,15.2
O=C(CN1CCCN(S(=O)(=O)c2ccc(F)cc2)CC1)Nc1ccccc1Br,-12.8,.,-5.1,-1.0,-2.4,9.4
O=c1c2ccccc2n(Cc2ccccc2F)c(=O)n1Cc1ccccc1F,-11.3,1,6.6,-5.7,-3.0,8.6
COc1ccc2[nH]c(=O)c(CNc3cccc(C)c3)cc2c1,-3.9,1,1.6,9.1,0.1,57.2*
Cn1c(=O)c2c(-c3ccccc3)n(CCCN3CCOCC3)cc2n(C)c1=O,-9.7,1,7.4,17.9,-10.3,-2.3
CCOC(=O)C1=C(N)OC2=C(C(=O)CC(C)(C)C2)C1c1ccco1 (stereo not given),-14.5,0.9,-14.0,11.7,9.8,7.4
COc1ccc(C(=O)N/N=C(\C)Cn2nc([N+](=O)[O-])cc2C)cc1,-2.7,1,-1.4,0.6,5.7,9.5
CC(C)Sc1nnc(-c2c[nH]c3ccccc23)n1C,63.6*,1,.,-2.3,.,1.7
O=C(N/N=C/c1ccncc1)c1cc([N+](=O)[O-])cc([N+](=O)[O-])c1O,8.5,1,45.9*,-25.3,-43.7,4.8
CCc1ccc(/C=C2\CN(CC)Cc3c2nc2ccccc2c3C(=O)O)cc1,6.5,1.6,8.2,4.0,-3.7,39.6*
CCCOc1cccc(-c2cc(C(=O)NNC(=S)NCC)c3ccccc3n2)c1,-12.2,2.2*,6.5,18.4,-3.7,1.6
Brc1ccccc1-c1nnc(CSc2nnnn2-c2ccccc2)o1,-4.4,2.1*,8.3,-5.9,-10.1,10.7
